# Compound activity (PubChem)
# Ec RNAP inh = Escherichia coli RNA polymerase inhibition. AID 559. actives 0.2% (n = 62,000). E. coli RNA polymerase, fluorescence transcription assay. inhibition, %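 (tested at 10 µM)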. P0A8V2; in the data active = inhibition above about 20%;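 also: 0% = enzyme without compound and 100% = no enzyme blank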
# AP ELISA ortho = orthogonal test for alternative complement pathway inhibitors | Human serum alternative complement pathway, LPS-coated ELISA, C3 deposition; tested in compound mixtures | inhibition, % at 5 µM | actives 0.08% (n = 62,000) | AID 1235;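 active = inhibition above 30% in each of the two pooled mixtures holding the compound, so the lower value exceeds 30%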;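 also: 0% = serum in Mg-EGTA without compound and 100% = EDTA serum blank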
#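 Medium: diluted human serum in Mg2+-EGTA GVB++. Assay system: human serum complement alternative pathway, C3 deposition onto LPS. Also added: Plate-bound LPS. Technique: Anti-C3 ELISA, OD 450 nm. Measure: percent inhibition. Incubation: 1 h at 37 °C. Dosing: 5 µM each compound, pools of ten, 50 µM per pool.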
# MMP13 inh = inhibitors of human MMP13 | P45452 | MMP-13 fTHP FRET cleavage, Mca fluorescence | inhibition, % at 4 µM | actives 0.07% (n = 65,000) | AID 570;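 active = inhibition above the mean of compound-free control plate wells plus 3 SD, cut at about 14% in these data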;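 also: 0% = DMSO wells and 100% = wells with reference MMP-13 inhibitor after basal subtraction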
# HePTP inh = human HePTP phosphatase inhibition | inhibition, % at 20 µM | actives 0.64% (n = 110,000) | recombinant HePTP phosphatase activity, OD absorbance | P35236 | AID 521; in the data active = inhibition above about 50%;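 also: plate controls were vehicle for no effect and reference inhibitor for full effect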
# Target sequence (P35236 whole entry, looked up): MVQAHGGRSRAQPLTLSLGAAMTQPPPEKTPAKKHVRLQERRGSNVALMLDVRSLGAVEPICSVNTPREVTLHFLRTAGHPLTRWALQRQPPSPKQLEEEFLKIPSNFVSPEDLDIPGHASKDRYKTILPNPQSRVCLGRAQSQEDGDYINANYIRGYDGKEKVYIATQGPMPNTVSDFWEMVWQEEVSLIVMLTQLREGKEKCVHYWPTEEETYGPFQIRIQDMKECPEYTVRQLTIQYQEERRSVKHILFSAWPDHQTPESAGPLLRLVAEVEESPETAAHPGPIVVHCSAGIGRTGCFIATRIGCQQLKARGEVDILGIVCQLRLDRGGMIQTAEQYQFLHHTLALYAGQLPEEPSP
# Ecoli WT expand = blocks growth of wild type E. coli BW25113. actives 0.15% (n = 98,000). OD600 absorbance. growth inhibition, % at 100 µM;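 active = growth inhibition above about 50% at one test dose, limit read from the data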;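 also: growth measured after 20 h incubation at 37 °C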
# tolC growth inh = growth inhibitors of E. coli BW25113 tolC mutant | OD615 | growth inhibition, % at 10 µM (by protocol) | actives 2.2% (n = 65,000);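 active = growth inhibition at or above a cutoff equal to the mean over every tested compound plus 3 SD, cut at about 60% in these data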;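 also: growth measured after 20 h incubation at 37 °C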
#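 Test system: E. coli BW25113 ΔtolC::kan bacteria | Medium: Kanamycin-containing LB broth (50 µg/mL) | Dosing: One dose of 10 µM final | Times: 20 h incubation with compound, 37 °C | Detection: Optical density read at 615 nm | Read-out basis: Percent growth inhibition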
# An asterisk follows results filed as active; x = not tested or not shown. The entries come from a sample that favours hits as a whole.
SMILES,Ec RNAP inh,AP ELISA ortho,MMP13 inh,HePTP inh,Ecoli WT expand,tolC growth inh
CCOc1cc(CNCCO)cc(Br)c1OCc1ccc(Cl)cc1,x,x,x,x,78*,x
Cc1cc2cc(CN(Cc3ccc4c(c3)OCO4)Cc3nnnn3C3CCCC3)c(=O)[nH]c2cc1C,8,7,-1,7,-2,4
c1cnc(Nc2nc(-c3cccs3)cs2)nc1,x,x,x,102*,x,x
CC(Oc1ccc(Br)cc1)C(=O)N1CCc2ccccc21 (stereo unspecified),-9,-2,-1,-11,-2,20
Nc1cc(Cl)c(S(=O)(=O)Nc2ccccc2)cc1S(=O)(=O)Nc1ccccc1,x,x,x,-8,x,x
COc1ccc(OC)c(N(CC(=O)Nc2ccc(Oc3ccccc3)cc2)S(C)(=O)=O)c1,x,x,x,3,x,x
Oc1c(CN2CCN(c3ccccn3)CC2)cc(Cl)c2cccnc12,8,4,-2,9,54*,98*
COc1cccc(C(=O)Nc2nnc(-c3ccc(Cl)cc3)o2)c1,-2,19,4,3,x,100*
O=C(CSc1nc(-c2ccccc2)c(-c2ccccc2)o1)Nc1ccccc1,x,x,x,-8,x,x
COc1ccc(CN(Cc2cc3cc4c(cc3[nH]c2=O)OCO4)C(=O)NC2CCCCC2)cc1,-5,14,-48,3,-14,72*
Cc1[nH]n2c(=O)c3c(nc2c1-c1cccc2ccccc12)CCC3,x,x,x,x,4,x
CCOC(=O)C1=C(O)/C(=C\c2ccccc2[N+](=O)[O-])N=C1C,x,x,x,12,x,x
CCOC(=O)c1c(NC(=O)c2ccc(Cl)c(Cl)c2)sc(C(=O)Nc2ccccc2)c1C,x,x,x,-16,x,x
O=C(c1ccco1)N1CCN(c2c(-c3ccccc3)c3cc(Cl)ccc3[nH]c2=O)CC1,6,13,-8,12,-7,70*
Oc1ccc2c(c1)oc1cc(O)ccc12,2,-14,-9,-5,35,100*
Cc1ccc(SCCNS(=O)(=O)c2ccc(C)cc2)cc1,x,x,x,7,x,x
CC(C)CC(=O)NC(NC(=O)CC(C)C)c1cccc([N+](=O)[O-])c1,x,x,x,56*,x,x
CN(c1ccccc1)S(=O)(=O)c1ccc(NC(=O)c2ccc(-c3ccccc3)cc2)cc1,x,x,x,x,-18,x
CCOc1ccc(NCc2nnc(SCC(=O)Nc3cc(C)on3)n2-c2ccc(OC)cc2)cc1,25*,12,8,8,5,-4
CC(C)C(=O)Nc1ccc(NC(=O)c2cc3ccccc3o2)cc1,4,4,5,9,-1,-6
CCOC(=O)C1=C(c2ccccc2)N=C2SCC(=O)N2C1c1ccccc1OC (stereo unspecified),x,x,x,-10,x,x
O=C(N=Nc1c(O)[nH]c2ccc([N+](=O)[O-])cc12)c1ccc2c(c1)OCO2,x,x,x,102*,x,x
O=C(/C=C/c1ccccc1)C1=C(O)C(=O)N(c2ccccc2)C1c1ccccc1F (stereo unspecified),x,x,x,0,x,x
N#CC1=C(SCC(=O)c2cc3ccccc3oc2=O)NC(=O)C(C#N)C12CCCC2 (stereo unspecified),5,3,-16,-2,-2,61*
Cc1nn(-c2ccccc2)c(Cl)c1C(=O)Nc1nnc(C2CCCC2)s1,5,29,0,5,-22,100*
SMILES,Ec RNAP inh,AP ELISA ortho,MMP13 inh,HePTP inh,Ecoli WT expand,tolC growth inh
O=C(O)c1cccc(N2C(=O)CC(Nc3ccc(N4CCOCC4)cc3)C2=O)c1 (stereo unspecified),x,x,x,61*,x,x
Cc1ccc(-c2cc(C(=O)NC3=NCCS3)c3cc(Br)ccc3n2)o1,4,2,2,16,-8,6
CCc1ccc(N2CC(C(=O)Nc3ccc(Cl)cc3Cl)CC2=O)cc1 (stereo unspecified),x,x,x,5,x,x
CCN(CC)c1ccc(Nc2nc(N3CCOCC3)c3ccccc3n2)cc1,x,x,x,x,7,x
COc1c(Br)cc(Br)cc1/C=N/NC(=O)COc1ccccc1[N+](=O)[O-],x,x,x,12,x,x
COC(=O)CSc1nc(N2CCCCC2)c2c(c1C#N)CCCC2,2,21,0,5,-8,64*
Cc1ccc2oc(-c3cccc(NC(=O)/C=C/c4ccc(-c5ccccc5[N+](=O)[O-])o4)c3C)nc2c1,x,x,x,-15,x,x
Clc1ccc(CN2CCN(Cc3ccncc3)CC2)cc1,x,x,x,-9,x,x
O=c1c2c3c(sc2n2cnnc2n1C1CCCCC1)CCC3,7,x,20*,4,x,-4
CCC(C(=O)Nc1ccc(OC)cc1OC)c1ccccc1 (stereo unspecified),x,x,x,104*,x,x
CCOC(=O)C1=C(c2ccccc2)N=C2SCC(=O)N2C1c1ccc(OC)cc1 (stereo unspecified),x,x,x,6,x,x
O=C(/C=C/c1ccco1)/C=C/c1ccc(-c2ccc(Cl)c(Cl)c2)o1,x,x,x,102*,x,x
CCOc1ccc(S(=O)(=O)Nc2cccc(Cl)c2)cc1,3,6,-8,-6,x,73*
COc1ccc(S(=O)(=O)Nc2ccc(C)cc2Br)cc1,x,x,x,10,x,x
O=C(Nc1nc2n(n1)C(c1ccc(Cl)cc1)CC(c1ccc(Cl)cc1)N2)c1ccco1 (stereo unspecified),7,-18,1,2,-6,61*
c1ccc(CCNc2ncnc3c2cnn3-c2ccccc2)cc1,x,x,4,x,x,73*
CC(=O)Nc1ccc(NS(=O)(=O)c2ccc3ncccc3c2)cc1,x,x,x,10,x,x
CCc1ccccc1NS(=O)(=O)c1ccc(SC)cc1,4,20,-7,3,9,73*
Cc1cccnc1Nc1nc(-c2ccc(O)cc2O)cs1,12,-17,0,12,10,100*
Cc1c(Cl)cccc1N=C1NC(=O)/C(=C/c2ccc(-c3ccccc3C(=O)O)o2)S1,x,x,x,98*,x,x
Cc1cc(Cl)ccc1OC(C)C(=O)Nc1cccc(Cl)c1 (stereo unspecified),x,x,x,-1,x,x
O=c1c2c(nc3cc(-c4cccc(Cl)c4)[nH]n13)CCC2,x,x,x,-17,3,x
CC1=C(C(=O)Nc2ccc(C)cc2)C(c2ccccc2Br)NC(=O)N1 (stereo unspecified),x,x,x,6,x,x
N/C(=N\OC(=O)c1cccc(Cl)c1)c1ccc(Cl)cc1,x,x,x,-18,x,x
C/C(=N\N1CCN(Cc2ccc(Cl)cc2)CC1)c1ccc(O)cc1,x,x,x,-6,x,x
SMILES,Ec RNAP inh,AP ELISA ortho,MMP13 inh,HePTP inh,Ecoli WT expand,tolC growth inh
O=C1NC(=S)N/C1=C/c1ccc(-c2cc([N+](=O)[O-])ccc2Cl)o1,x,x,x,80*,x,x
Cc1ccc(-c2nnc(N3CCN(c4ccccn4)CC3)c3ccccc23)cc1,8,-10,2,16,-4,100*
C=C(C)Cn1c(N2CCC(Cc3ccccc3)CC2)nc2c1c(=O)[nH]c(=O)n2C,x,x,-1,x,-7,92*
O=C(NCCOc1ccccc1Cl)C(c1ccccc1)c1ccccc1,x,x,x,-2,x,x
CC(C)n1c2ccccc2c2nc3ccccc3nc21,-1,0,-2,-6,-2,100*
CC1COC(c2cccn2Cc2ccccc2Cl)=N1 (stereo unspecified),-5,-12,5,-10,5,-4
O=C(CSc1nc2ccccc2o1)Nc1nc2c(s1)CCCC2,x,16,6,9,x,63*
Cc1ccc(/C=C2\C(=O)NC(=S)N(c3ccc(Br)cc3)C2=O)o1,x,x,x,33,x,x
O=C(Nc1ccc([N+](=O)[O-])cn1)c1cc(Cl)ccc1Cl,x,x,x,6,x,x
